Laboratory results as given in ChEMBL document CHEMBL1155849, “Cadinane sesquiterpenes from the leaves of Eupatorium adenophorum” (J Nat Prod, 2008).

System: HCT-8
Assay: Cytotoxicity against human HCT8 cells by MTT assay
Type: functional, cell-based
In short: (§1)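 Cell proliferation was read out by MTT. The lines were HCT-8 (colon), Bel-7402 (hepatoma) and A2780 (ovarian), all of human origin. Values are reported as IC50.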

Structure (SMILES) | IC50 [µM]
CC1=C[C@H]2[C@@H](CC1)[C@H](C)C[C@H](O)[C@@]2(O)C(C)C | 2
CC1=C[C@@H]2C3=C(C)COO[C@@]3(O)C[C@@H](C)[C@@H]2CC1=O | > 5
CC1=C[C@@H]2C3=C(C)C(=O)O[C@H]3C[C@@H](C)[C@@H]2CC1=O | > 5
CC1=C[C@@H]2C3=C(C)C(=O)O[C@]3([C@@]34C[C@@H](C)[C@@H]5CC(=O)C(C)=C[C@@H]5C3=C(C)C(=O)O4)C[C@@H](C)[C@@H]2CC1=O | > 5

System: Bel-7402
Assay: Cytotoxicity against human Bel7402 cells by MTT assay
Type: functional, cell-based
In short: as §1

Structure (SMILES) | IC50 [µM]
CC1=C[C@H]2[C@@H](CC1)[C@H](C)C[C@H](O)[C@@]2(O)C(C)C | 1.7
CC1=C[C@@H]2C3=C(C)COO[C@@]3(O)C[C@@H](C)[C@@H]2CC1=O | > 5
CC1=C[C@@H]2C3=C(C)C(=O)O[C@H]3C[C@@H](C)[C@@H]2CC1=O | > 5
CC1=C[C@@H]2C3=C(C)C(=O)O[C@]3([C@@]34C[C@@H](C)[C@@H]5CC(=O)C(C)=C[C@@H]5C3=C(C)C(=O)O4)C[C@@H](C)[C@@H]2CC1=O | > 5

System: A2780
Assay: Cytotoxicity against human A2780 cells by MTT assay
Type: functional, cell-based
In short: as §1

Structure (SMILES) | IC50 [µM]
CC1=C[C@H]2[C@@H](CC1)[C@H](C)C[C@H](O)[C@@]2(O)C(C)C | 1.7
CC1=C[C@@H]2C3=C(C)COO[C@@]3(O)C[C@@H](C)[C@@H]2CC1=O | > 5
CC1=C[C@@H]2C3=C(C)C(=O)O[C@H]3C[C@@H](C)[C@@H]2CC1=O | > 5
CC1=C[C@@H]2C3=C(C)C(=O)O[C@]3([C@@]34C[C@@H](C)[C@@H]5CC(=O)C(C)=C[C@@H]5C3=C(C)C(=O)O4)C[C@@H](C)[C@@H]2CC1=O | > 5
